In the library only some 2.6% were active in any assay of this set; here they are far more common.
NPY-Y1 PAM-ag: human NPY-Y1 potentiation or agonism, primary screen; P25929; NPY-Y1 expressing cells, potentiator/agonist activation; activation, % at 3.6 µM; 0.37% of 220,000 active; AID 1304; in the data active = activation above about 33%, passing the limit was not always enough;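 note: cells stimulated with NPY at EC10 then isoproterenol at EC100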
Target sequence (P25929 whole entry, looked up): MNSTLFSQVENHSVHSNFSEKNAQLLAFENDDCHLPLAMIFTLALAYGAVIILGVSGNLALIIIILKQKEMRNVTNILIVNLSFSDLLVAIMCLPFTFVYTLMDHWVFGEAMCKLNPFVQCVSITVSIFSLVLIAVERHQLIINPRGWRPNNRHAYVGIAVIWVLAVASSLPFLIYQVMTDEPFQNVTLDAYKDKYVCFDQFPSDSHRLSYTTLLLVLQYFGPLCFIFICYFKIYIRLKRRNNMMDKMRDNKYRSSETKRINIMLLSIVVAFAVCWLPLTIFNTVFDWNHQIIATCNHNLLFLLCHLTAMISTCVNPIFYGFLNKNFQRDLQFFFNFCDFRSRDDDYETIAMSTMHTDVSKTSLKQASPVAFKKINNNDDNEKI
NPY2 pot ag: human NPY-Y2 potentiation or agonism, primary screen; AID 1359; cells expressing NPY-Y2, potentiator/agonist read-out; activation, % at 3.6 µM; 0.45% of 220,000 active; in the data active = activation above about 27%;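 note: cells stimulated with NPY near EC25 plus isoproterenol at EC100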
NPY-Y1 antag: blocks the human neuropeptide Y Y1 receptor | inhibition, % at 3.6 µM | HEK293-CNG Y1 cells, membrane potential fluorescence; NPY at EC95, then isoproterenol | 1% of 200,000 active | P25929 | AID 1040;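 active = inhibition above the campaign mean inhibition of all tested compounds plus 3 SD, cut at about 20% in these data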
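Assay system: HEK293 Y1/CNG channel cell line; Doses: single compound dose of 3.6 µM, 0.4% DMSO; Timing: dye 3 h, compound 60 min room temperature, stimulation 45 min; Technique: Membrane-potential fluorescent dye readout; Measure: % inhibition of NPY effect.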
MT stabilize HCS: microtubule stabilizers in HeLa cells | 0.83% of 200,000 active | HeLa tubulin immunostaining HCS, 24 h; share of cells brighter than vehicle mean+2SD | AID 2205 | % tubulin-high responders, % at 10 µM;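 active = plate Z-score above 3 for both tubulin-high and condensed-nucleus cell shares, with cell loss under 80%, at 10 µM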;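 note: anti alpha tubulin signal scored within the nucleus-defined area of each cell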
b-catenin transl: alters nuclear translocation of beta-catenin in HeLa cells; 0.3% of 190,000 active; immunofluorescence imaging; AID 1665; nuclear translocation activity, % at 5 µM;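 active = nuclear translocation activity above 50% at 5 µM, with a well cell count of 50 or more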;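 note: per-cell ratio of nuclear to cytoplasmic median beta-catenin stain intensity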
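Signal – beta-catenin immunofluorescence imaging with DAPI · Test system – human HeLa cell line · Dosing – 5 µM primary single dose, 0.1% DMSO, 0.02–20 µM confirmation series · Measure – % activation, nuclear-to-cytoplasmic median beta-catenin signal ratio per cell · Incubation – 24 h compound exposure at 37°C, 5% CO2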
NPY-Y2 antag: blocks the human neuropeptide Y Y2 receptor; P49146; NPY-Y2 expressing cells, antagonist mode; inhibition, % at 2.7 µM; 0.99% of 140,000 active; AID 793; in the data active = inhibition above about 17%
NPY1 antag ctr: antagonizes human NPY-Y1, counter-screen to NPY-Y2 antagonists. 19% of 710 active. inhibition, % at 3.6 µM. shares compounds with NPY-Y2 antag. AID 1256. cell-based NPY-Y1 antagonism counterscreen; in the data active = inhibition above about 20%;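 note: cells challenged with NPY then isoproterenol with cAMP sensed through a CNG channel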
NPY2 antag conf: confirmation of human neuropeptide Y receptor Y2 antagonists | AID 1257 | shares compounds with NPY-Y2 antag | 32% of 710 active | inhibition, % at 2.8 µM | HEK293 NPY-Y2 CNG channel, membrane potential fluorescence;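 active = mean inhibition of triplicate wells above the hit cutoff set in the primary screen, cut at about 17% in these data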
Large screens that a line does not name were inactive (follow-up assays come after a bar, where shown).

N=c1c2c(ncn1Cc1ccco1)Oc1c(ccc3ccccc13)C2c1ccccc1 (centres undefined)	MT stabilize HCS 12.0, NPY-Y2 antag 19.0 | NPY1 antag ctr inactive | NPY2 antag conf inactive
Cc1nnc(NC(=O)c2ccccc2Oc2ccccc2)s1	none (no result: NPY-Y2 antag)
COc1ccc(C(=O)Nc2cccc(OC(=O)c3ccc(C)c(C)c3)c2)cc1	MT stabilize HCS 21.6, NPY-Y2 antag 17.2 | NPY1 antag ctr 23.3 | NPY2 antag conf 23.0
CC(C)COc1ccc(C(=O)OC2CC(C)(C)OCC2CN(C)C)cc1 (centres undefined)	NPY-Y2 antag 23.7 (no result: b-catenin transl) | NPY1 antag ctr inactive | NPY2 antag conf 30.5
CCn1nc(NS(=O)(=O)c2ccccc2)c2cc3cccc(C)c3nc21	none
CCN(C(=O)CN1CCN(S(=O)(=O)c2ccccc2C(F)(F)F)CC1)c1c(N)n(Cc2ccccc2)c(=O)[nH]c1=O	none
CCOC(=O)CSC1=C(C#N)C(c2ccco2)C(C(=O)Nc2cccc(C(F)(F)F)c2)=C(C)N1 (centres undefined)	NPY-Y2 antag 18.1 (no result: b-catenin transl) | NPY1 antag ctr inactive | NPY2 antag conf 18.7
C/C=C/Cn1c(SCc2ccc(C)cc2)nc2c1c(=O)[nH]c(=O)n2C	NPY-Y2 antag 26.3 | NPY1 antag ctr 22.5 | NPY2 antag conf 42.4
Cc1nc(N2CCC(C)CC2)c2oc3ccccc3c2n1	MT stabilize HCS 24.1, NPY-Y2 antag 18.6 | NPY1 antag ctr inactive | NPY2 antag conf 36.5
COc1ccc(-c2[nH]nc3c2C(c2ccoc2)C(C#N)=C(N)O3)cc1 (centres undefined)	none (no result: b-catenin transl)
COC(=O)c1ccc(OCC(=O)c2ccc(C)c(C)c2)cc1	NPY-Y2 antag 25.9 (no result: b-catenin transl) | NPY1 antag ctr inactive | NPY2 antag conf inactive
COC(=O)c1ccc(CSc2nc3ccccc3c(=O)n2-c2ccccc2)o1	NPY-Y2 antag 17.8 | NPY1 antag ctr inactive | NPY2 antag conf 47.1
COc1cccc(C(=O)Oc2cc3c4c(c2)C(C)=CC(C)(C)N4C(=O)C3=O)c1	NPY-Y2 antag 46.1 (no result: b-catenin transl) | NPY1 antag ctr 50.2 | NPY2 antag conf 81.6
CC(C)C(c1nnnn1Cc1ccco1)N1CCN(c2cccc(Cl)c2)CC1 (centres undefined)	none
C/C(=C\C(=O)c1ccncc1)Nc1ccccc1O	NPY-Y2 antag 17.8 (no result: b-catenin transl) | NPY1 antag ctr inactive | NPY2 antag conf inactive
COc1cc(S(=O)(=O)Nc2ccc(C)cc2)ccc1N=Cc1c(C)[nH]n(-c2ccccc2)c1=O	none
Cc1ccc(C(=O)NCC(=O)OCC(=O)Nc2ccccc2[N+](=O)[O-])cc1	none
COC(=O)Cn1c2ccc(Cl)cc2c2nc(C)sc21	none (no result: NPY-Y1 antag, MT stabilize HCS, NPY-Y2 antag)
CCC1(CC)Cc2ccccc2C(C2=C(O)CC(C)(C)CC2=O)=N1	none (no result: b-catenin transl)
O=C(NC1CCCCC1)C(c1ccc2ncccc2c1)N(Cc1ccc2c(c1)OCO2)C(=O)c1cccs1 (centres undefined)	NPY-Y2 antag 23.7 (no result: b-catenin transl) | NPY1 antag ctr 20.3 | NPY2 antag conf inactive
Cc1ccc2c(c1)c1c(n2CC(O)CNC(CO)(CO)CO)CCCC1 (centres undefined)	none (no result: b-catenin transl)
CCCOC(=O)C1=C(C)NC2=C(C(=O)CCC2)C1c1cccs1 (centres undefined)	none
OC[C@H](O)[C@H](O)[C@@H](O)[C@@H](O)[C@@H]1SC(c2ccccc2)=NN1c1ccccc1	none (no result: NPY-Y1 antag, MT stabilize HCS, NPY-Y2 antag)
N/C(=N\S(=O)(=O)c1ccc(Cl)s1)c1ccccc1	none
CCOc1ccc2ccccc2c1C(=O)N1CCN(c2ccccc2)CC1	MT stabilize HCS 47.1, NPY-Y2 antag 18.3 | NPY1 antag ctr inactive | NPY2 antag conf inactive
OCCNCc1cc(Br)ccc1OCc1ccccc1Cl	NPY-Y2 antag 21.9 | NPY1 antag ctr inactive | NPY2 antag conf inactive
Cc1ccc(NC(=O)C(=O)NCCOc2ccc(Cl)cc2)c(C)c1	NPY-Y2 antag 21.5 | NPY1 antag ctr inactive | NPY2 antag conf 20.1
CCN(CC)S(=O)(=O)c1cccc(-c2n[nH]c(=S)n2/N=C/c2ccc(Br)cc2)c1	NPY-Y2 antag 19.1 | NPY1 antag ctr inactive | NPY2 antag conf inactive
CN(Cc1ccccc1)CC(O)COc1ccc(CNCCc2cccnc2)cc1 (centres undefined)	none (no result: NPY-Y2 antag)
COc1ccc2sc(N3C(=O)CC(Cc4cccc(C)c4)C3=O)nc2c1 (centres undefined)	NPY-Y2 antag 27.2 | NPY1 antag ctr inactive | NPY2 antag conf inactive
CCCCC(CC)C(=O)NCC(C)NC(=O)C(CC)CCCC (centres undefined)	NPY-Y2 antag 23.6 (no result: b-catenin transl) | NPY1 antag ctr inactive | NPY2 antag conf inactive
CCC(C)(C(=O)NC1CCCC1)N(Cc1ccco1)C(=O)c1ccccn1 (centres undefined)	NPY-Y2 antag 22.8 | NPY1 antag ctr inactive | NPY2 antag conf inactive
CCOC(=O)c1c(-n2cccc2)sc2c1CCCC2=O	NPY-Y2 antag 25.4 | NPY1 antag ctr inactive | NPY2 antag conf inactive
COc1cc(/C=N/n2cnnc2)ccc1OCc1ccc(C)cc1	NPY-Y2 antag 39.7 | NPY1 antag ctr inactive | NPY2 antag conf 31.8
Cc1cccc(-c2nnc(SCc3ccc(C#N)cc3)n2Cc2ccco2)c1	NPY-Y2 antag 20.2 | NPY1 antag ctr inactive | NPY2 antag conf inactive
COc1ccc(-n2cnnc2SCC(=O)NC2CCS(=O)(=O)C2)cc1 (centres undefined)	none
CC(CNC(=O)C(C)C)NC(=O)C(C)C (centres undefined)	none
Cn1c(SCC(=O)NC(c2ccccc2)c2ccccc2)nnc1-c1cccs1	none
Cn1nc(C(F)(F)F)c(CO)c1Sc1ccc(F)cc1	none (no result: NPY-Y2 antag)
COc1ccc(-c2csc3ncnc(Cl)c23)cc1	none (no result: NPY-Y2 antag)

High-throughput results (PubChem BioAssay)
